Results as given in ChEMBL document CHEMBL1955854, “New retinoid derivatives as back-ups of Adarotene” (Bioorg Med Chem, 2012).

Columns and labels:
[1] = Chemical stability in aqueous buffer containing 5% DMSO and 5% tween 80 at pH 1.2 assessed as compound recovery in anoxic conditions after 12 hrs by UPLC analysis; format: physicochemical; conditions: pH 1.2, 12 h
Procedure, shortened: (§1)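 Stability at 37 °C in aqueous buffer with 5% DMSO and 5% Tween 80 at pH 1.2, 6.8 or 7.4; percent recovery by HPLC/UPLC on BEH C18 column, water+0.1% TFA/acetonitrile gradient from 40% to 95% acetonitrile over 8 min, room temperature.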

[2] = system: NCI-H460; experiment: Antiproliferative activity against human NCI-H460 cells incubated for 24 hrs drug exposure measured after 48 hrs of recovery by sulforhodamine B assay; format: functional, cell-based
[3] = Solubility in water; format: physicochemical; conditions: buffer
[4] = Chemical stability in aqueous buffer containing 5% DMSO and 5% tween 80 at pH 1.2 assessed as compound recovery in anoxic conditions after 3 hrs by UPLC analysis; format: physicochemical; conditions: read-out: Stability; procedure, shortened: as §1
[5] = Chemical stability in aqueous buffer containing 5% DMSO and 5% tween 80 at pH 6.8 assessed as compound recovery in anoxic conditions after 24 hrs by UPLC analysis; format: physicochemical; conditions: read-out: Stability; procedure, shortened: as §1
[6] = Chemical stability in aqueous buffer containing 5% DMSO and 5% tween 80 at pH 7.4 assessed as compound recovery in anoxic conditions after 24 hrs by UPLC analysis; format: physicochemical; conditions: read-out: Stability; procedure, shortened: as §1
[7] = Chemical stability in aqueous buffer containing 5% DMSO and 5% tween 80 at pH 6.8 assessed as compound recovery in anoxic conditions after 6 hrs by UPLC analysis; format: physicochemical; conditions: read-out: Stability; procedure, shortened: as §1
[8] = Chemical stability in aqueous buffer containing 5% DMSO and 5% tween 80 at pH 7.4 assessed as compound recovery in anoxic conditions after 6 hrs by UPLC analysis; format: physicochemical; conditions: read-out: Stability; procedure, shortened: as §1
[9] = system: A-431; experiment: Antiproliferative activity against human A431 cells incubated for 24 hrs drug exposure measured after 48 hrs of recovery by sulforhodamine B assay; format: functional, cell-based
[10] = system: Plasma; experiment: Prodrug conversion in mouse plasma assessed as drug concentration at 0.5 hrs; format: ADME, cell-free
Procedure, shortened: (§2)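 Prodrugs already shown stable at pH 1.2, 6.8 and 7.4 were incubated in murine plasma and sampled over time up to 6 h. A parallel incubation used murine plasma pretreated with the esterase inhibitor PMSF (phenylmethyl sulfonyl fluoride).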

[11] = system: Plasma; experiment: Prodrug conversion in mouse plasma assessed as drug concentration at 0.5 hrs in presence of esterase inhibitor PMSF; format: ADME, cell-free
Procedure, shortened: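 Prodrug incubated with murine plasma pretreated with the esterase inhibitor PMSF, run alongside untreated plasma; release of parent followed over time.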

[12] = system: Plasma; experiment: Prodrug conversion in mouse plasma assessed as drug concentration at 1 hr; format: ADME, cell-free; procedure, shortened: as §2
[13] = system: Plasma; experiment: Prodrug conversion in mouse plasma assessed as drug concentration at 3 hrs; format: ADME, cell-free; procedure, shortened: as §2
[14] = system: Plasma; experiment: Prodrug conversion in mouse plasma assessed as drug concentration at 6 hrs; format: ADME, cell-free; procedure, shortened: as §2
[15] = system: Plasma; experiment: Prodrug conversion in mouse plasma assessed as drug concentration at 6 hrs in presence of esterase inhibitor PMSF; format: ADME, cell-free; procedure, shortened: as §2

| Stability [1] | IC50 [2] [nM] | solubility [3] | remaining at 3 h [4] [%] | remaining at 24 h [5] [%] | remaining at 24 h [6] [%] | remaining at 6 h [7] [%] | remaining at 6 h [8] [%] | IC50 [9] [nM] | Drug metabolism [10] [%] | Drug metabolism [11] [%] | Drug metabolism [12] [%] | Drug metabolism [13] [%] | Drug metabolism [14] [%] | Drug metabolism [15] [%] | SMILES |
| --- | --- | --- | --- | --- | --- | --- | --- | --- | --- | --- | --- | --- | --- | --- | --- |
| Stable | 4200 | Insoluble | – | – | – | – | – | – | – | – | – | – | – | – | COCCOCOc1ccc(-c2ccc(/C=C/C(=O)O)cc2)cc1C12CC3CC(CC(C3)C1)C2 |
| Stable | 260 | Insoluble | > 99 | > 99 | > 99 | – | – | 530 | – | – | – | – | – | – | CC(=O)Oc1ccc(-c2ccc(/C=C/C(=O)O)cc2)cc1C12CC3CC(CC(C3)C1)C2 |
| Stable | 320 | Insoluble | > 99 | > 99 | > 99 | – | – | – | – | – | – | – | – | – | CCCOC(=O)OCOc1ccc(-c2ccc(/C=C/C(=O)O)cc2)cc1C12CC3CC(CC(C3)C1)C2 |
| Stable | 8400 | Insoluble | > 99 | > 99 | > 99 | – | – | – | – | – | – | – | – | – | O=C(O)/C=C/c1ccc(-c2ccc(OCN3C(=O)c4ccccc4C3=O)c(C34CC5CC(CC(C5)C3)C4)c2)cc1 |
| Stable | 850 | Insoluble | > 99 | > 99 | > 99 | – | – | – | 100 | 43.95 | 100 | 100 | 100 | 99.76 | O=C(O)/C=C/c1ccc(-c2ccc(OC(=O)C3CC3)c(C34CC5CC(CC(C5)C3)C4)c2)cc1 |
| Stable | 850 | Insoluble | > 99 | > 99 | > 99 | – | – | – | – | – | – | – | – | – | N#CCOc1ccc(-c2ccc(/C=C/C(=O)O)cc2)cc1C12CC3CC(CC(C3)C1)C2 |

Further lines, the molecule ahead of its results:

| SMILES | Stability [1] | IC50 [2] [nM] | solubility [3] | remaining at 3 h [4] [%] | remaining at 24 h [5] [%] | remaining at 24 h [6] [%] | remaining at 6 h [7] [%] | remaining at 6 h [8] [%] | IC50 [9] [nM] | Drug metabolism [10] [%] | Drug metabolism [11] [%] | Drug metabolism [12] [%] | Drug metabolism [13] [%] | Drug metabolism [14] [%] | Drug metabolism [15] [%] |
| --- | --- | --- | --- | --- | --- | --- | --- | --- | --- | --- | --- | --- | --- | --- | --- |
| CCCCCCCCCCC(=O)Oc1ccc(-c2ccc(/C=C/C(=O)O)cc2)cc1C12CC3CC(CC(C3)C1)C2 | Stable | 1540 | Insoluble | > 99 | > 99 | > 99 | – | – | – | – | – | – | – | – | – |
| CC(C)[C@H](N)C(=O)Oc1ccc(-c2ccc(/C=C/C(=O)O)cc2)cc1C12CC3CC(CC(C3)C1)C2.Cl | Stable | 510 | Insoluble | > 99 | 39 | 12 | 92 | 62 | 410 | – | – | – | – | – | – |
| CCCCC/C=C/C/C=C/CCCCCCCC(=O)Oc1ccc(-c2ccc(/C=C/C(=O)O)cc2)cc1C12CC3CC(CC(C3)C1)C2 | Stable | 7800 | Insoluble | – | – | – | – | – | – | – | – | – | – | – | – |
| NC1(C(=O)Oc2ccc(-c3ccc(/C=C/C(=O)O)cc3)cc2C23CC4CC(CC(C4)C2)C3)CC1.O=C(O)C(F)(F)F | Stable | 100 | Insoluble | > 99 | > 99 | 62 | – | 88 | 400 | 97.02 | 87.31 | 96.87 | 96.66 | 96.31 | 97.77 |
| CNCCNC(=O)Oc1ccc(-c2ccc(/C=C/C(=O)O)cc2)cc1C12CC3CC(CC(C3)C1)C2.Cl | Stable | 240 | Insoluble | > 99 | 69 | 36 | 92 | 76 | 320 | 96.23 | 1.35 | 99.8 | 99.94 | 99.95 | 17.55 |
| O=C(O)/C=C/c1ccc(-c2ccc(OC(=O)COCCOCCOCC(=O)O)c(C34CC5CC(CC(C5)C3)C4)c2)cc1 | Stable | 170 | Insoluble | > 99 | > 99 | > 99 | – | – | 330 | – | – | – | – | – | – |
| O=C(O)/C=C/c1ccc(-c2ccc(OC(=O)NC3CCN(C(=O)OCc4ccccc4)CC3)c(C34CC5CC(CC(C5)C3)C4)c2)cc1 | Stable | 5000 | Insoluble | > 99 | > 99 | > 99 | – | – | – | – | – | – | – | – | – |
| O=C(O)/C=C/c1ccc(-c2ccc(OCCN3CCOCC3)c(C34CC5CC(CC(C5)C3)C4)c2)cc1 | Stable | > 10000 | Insoluble | > 99 | > 99 | > 99 | – | – | – | – | – | – | – | – | – |
| CC(C)C[C@H](NC(=O)Oc1ccc(-c2ccc(/C=C/C(=O)O)cc2)cc1C12CC3CC(CC(C3)C1)C2)C(=O)NCC(=O)O | Stable | 3500 | Insoluble | > 99 | > 99 | > 99 | – | – | – | – | – | – | – | – | – |
| CN1CCN(CCCC(=O)Oc2ccc(-c3ccc(/C=C/C(=O)O)cc3)cc2C23CC4CC(CC(C4)C2)C3)CC1 | Stable | 240 | Insoluble | > 99 | 85 | 64 | 98 | 89 | 410 | – | – | – | – | – | – |
| O=C(O)/C=C/c1ccc(-c2ccc(OC(=O)NCC(=O)O)c(C34CC5CC(CC(C5)C3)C4)c2)cc1 | Stable | 3000 | Insoluble | > 99 | > 99 | > 99 | – | – | – | – | – | – | – | – | – |
| CC(C)NC(=O)Oc1ccc(-c2ccc(/C=C/C(=O)O)cc2)cc1C12CC3CC(CC(C3)C1)C2 | Stable | 5000 | Insoluble | > 99 | > 99 | > 99 | – | – | – | – | – | – | – | – | – |
| CCCCCCCCCCCNC(=O)Oc1ccc(-c2ccc(/C=C/C(=O)O)cc2)cc1C12CC3CC(CC(C3)C1)C2 | Stable | 1390 | Insoluble | > 99 | > 99 | > 99 | – | – | – | – | – | – | – | – | – |
